According to publication PMC5434479 (Inorganic Chemistry, 2017):
Where two headings read alike, the source gives them in different places.

Assays:
[1] = system: human promyelocytic leukemia (HL60) cells; assay: MTS antiproliferation assay, HL60 cells; type: cell-based; settings: for IC50: read-out: IC50 ± SE; for cell viability: HL60, 1 μM; for cell viability / inhibition of HL60 cell proliferation (in words): 72 h; for inhibition of HL60 cell proliferation (in words): HL60, 10 μM
Summary of the method: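 HL60 cells were kept in RPMI 1640 with 10% FCS, 2 mM L-glutamine and penicillin/streptomycin at 37 °C, 5% CO2, and seeded at 3 × 10^4 per 100 μL. Compound predissolved in DMSO was diluted 100-fold into wells (1% DMSO final). Wells received 10 or 1 μM, or a concentration series, in triplicate for 72 h. MTS reagent was added for 4 h, then absorbance read at 490 nm. Screening data were averaged over three experiments; IC50 calculated.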

[2] = system: human breast adenocarcinoma (MCF-7) cells; assay: MTS antiproliferation assay, MCF-7 cells; type: cell-based; settings: for IC50: read-out: IC50 ± SE
Summary of the method: (§1)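 Culture was at 37 °C, 5% CO2: A549 in RPMI 1640, MCF-7 and MRC-5 in DMEM, each with 10% FCS, 2 mM L-glutamine and penicillin/streptomycin. Seeding per 100 μL was 8 × 10^3 (A549, MCF-7) or 2 × 10^3 (MRC-5). Compound in DMSO was diluted 100-fold into wells (1% DMSO final), tested at several concentrations in triplicate for 72 h. MTS reagent was added for 4 h, then A490 read; IC50 calculated.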

[3] = system: human lung adenocarcinoma epithelial (A549) cells; assay: MTS antiproliferation assay, A549 cells; type: cell-based; settings: for IC50: read-out: IC50 ± SE
Summary of the method: as §1

[4] = system: human fetal lung fibroblast (MRC-5) cells; assay: MTS antiproliferation assay, MRC-5 healthy fibroblasts; type: cell-based; settings: for IC50: read-out: IC50 ± SE; for times less toxic toward healthy fibroblasts (MRC-5) than toward HL60 and MCF-7: MRC-5 versus HL60 and MCF-7
Summary of the method: as §1

MCF-7 cells = assay: Cellular uptake, gold content by ICP-MS, MCF-7 cells; type: cell-based, human; settings: MCF-7, 1 μM, 6 h
[5] = biological target: MDM2–p53 interaction (human MDM2 protein, residues 17–125) (Homo sapiens, UniProt Q00987); assay: Fluorescence polarization assay of MDM2–p53 interaction; type: binding; settings: for disruption of MDM2–p53 interaction in screening (in words): 100 μM
MDM2–p53 interaction (human MDM2 protein, residues 17–125), sequence (Q00987 17-125): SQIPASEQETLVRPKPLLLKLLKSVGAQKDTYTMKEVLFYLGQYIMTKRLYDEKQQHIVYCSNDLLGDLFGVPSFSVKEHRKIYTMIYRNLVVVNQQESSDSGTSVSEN
Summary of the method: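 Compound in DMSO was added at 1:10. Positive control was wild-type p53 peptide (15–27) at 400 μM final, negative control DMSO, each in triplicate. Plates were incubated 30 min at room temperature and read by polarisation at 490/520 nm, with total fluorescence checked. IC50 came from log(inhibitor) versus response, variable slope.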

[6] = system: i-motif-forming sequence from the promoter region of the oncogene hif-1α; assay: FRET DNA-melting assay, hif-1α i-motif; type: binding; settings: hif-1α i-motif 0.2 μM, 50 equiv (10 μM), pH 7.2
Summary of the method: (§2)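 FAM/TAMRA-labelled oligonucleotides were annealed in 10 mM sodium cacodylate with 100 mM NaCl. Buffer was pH 5.5 and 6.0 for hTeloC and pH 7.2 for hif-1α, hTeloG and duplex. Final DNA was 0.2 μM, with compound added at 1:10 by volume. DMSO-matched DNA controls ran in each run. Melting curves were recorded by real-time PCR machine, excitation 470 nm and detection 510 nm. Mean and SD of three experiments.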

A549 cells = assay: Cellular uptake, gold content by ICP-MS, A549 cells; type: cell-based, human; settings: A549, 10 μM, 6 h
[7] = system: G-quadruplex-forming sequence from the human telomere (hTeloG); assay: FRET DNA-melting assay, hTeloG; type: binding; settings: hTeloG G-quadruplex 0.2 μM, 50 equiv (10 μM), pH 7.2
Summary of the method: as §2

[8] = system: human telomeric i-motif sequence (hTeloC); assay: FRET DNA-melting assay, hTeloC; type: binding; settings: pH 5.5 and pH 6.0; for interaction in preliminary screening (in words): hTeloC i-motif 0.2 μM, 50 equiv (10 μM); for stabilization of telomeric i-motif, pH 6.0 versus pH 5.5 (in words): hTeloC
Summary of the method: as §2

MDM2 = MDM2 (Homo sapiens, UniProt Q00987); assay: STD NMR binding to MDM2; settings: 13.5 μM MDM2, 500 μM compound, 1% DMSO-d6, 25 °C
MDM2, sequence (Q00987 whole entry): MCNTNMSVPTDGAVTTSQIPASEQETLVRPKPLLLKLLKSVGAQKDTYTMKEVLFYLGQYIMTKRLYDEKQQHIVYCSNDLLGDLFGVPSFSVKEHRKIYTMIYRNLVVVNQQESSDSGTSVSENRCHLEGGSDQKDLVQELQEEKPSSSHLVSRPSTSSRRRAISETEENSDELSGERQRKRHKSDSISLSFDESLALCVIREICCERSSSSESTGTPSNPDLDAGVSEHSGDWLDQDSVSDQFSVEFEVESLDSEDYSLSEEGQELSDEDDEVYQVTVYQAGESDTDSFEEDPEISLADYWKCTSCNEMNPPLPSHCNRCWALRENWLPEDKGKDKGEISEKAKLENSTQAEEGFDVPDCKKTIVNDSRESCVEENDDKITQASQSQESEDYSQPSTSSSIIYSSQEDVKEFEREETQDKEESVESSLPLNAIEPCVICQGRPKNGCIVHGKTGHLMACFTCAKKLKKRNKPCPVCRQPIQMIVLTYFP
Summary of the method: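 STD NMR at 800 MHz used a pseudo-2D sequence with spoil pulses. Protein was saturated by cascades of 49 ms Gaussian pulses, 1 ms apart, on-resonance at 0 ppm and off-resonance at 40 ppm. Saturation lasted 4 s for binding detection and 0.5 s for epitope mapping, 1024 scans each. Blank runs without protein were done. Epitope values were normalised to the most intense proton as 100%.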

[9] = Reaction with glutathione monitored by 1H NMR; type: physicochemical; settings: equimolar GSH (10 mM) in DMSO-d6, room temperature, 6 days
double-stranded DNA = assay: FRET DNA-melting assay, double-stranded DNA; type: binding; settings: double-stranded DNA 0.2 μM, 50 equiv (10 μM), pH 7.2
Summary of the method: as §2

Compound | IC50 ([1]; HL60, 72 h incubation, MTS) [µM] | cell uptake (in words) (MCF-7 cells) | IC50 ([2]; MCF-7, 72 h incubation, MTS) [µM] | cell uptake (in words) (A549 cells) | IC50 ([3]; A549, 72 h incubation, MTS) [µM] | cell viability [1] | inhibition of HL60 cell proliferation (in words) [1] | disruption of MDM2–p53 interaction in screening (in words) [5] | interaction in preliminary screening (in words) [6] | interaction in preliminary screening (in words) [7] | interaction in preliminary screening (in words) [8] | stabilization of telomeric i-motif, pH 6.0 versus pH 5.5 (in words) [8] | times less toxic toward healthy fibroblasts (MRC-5) than toward HL60 and MCF-7 [4] | IC50 ([4]; MRC-5, 72 h incubation, MTS) [µM] | further results
Nc1nc2nc[nH]c2c(=S)[nH]1 [Compound 6-TG, 6-thioguanine, reference compound] | – | – | – | – | – | – | – | – | – | – | – | – | – | – | IC50 ([1]; Homo sapiens, HL-60, 72 h): 0.98 ± 0.07 µM; IC50 ([2]; Homo sapiens, MCF7, 72 h): 0.42 ± 0.13 µM; IC50 ([3]; Homo sapiens, A549, 72 h): > 50 µM; IC50 ([4]; Homo sapiens, MRC5, 72 h): > 50 µM; IC50 ± SE ([4]; MRC-5, 72 h incubation, MTS): nontoxic
N.N.[Cl][Pt][Cl] [cisplatin, cis-diamminedichloroplatinum(II), reference compound] | 3.7 ± 0.25 | – | 21.2 ± 3.9 | – | 33.7 ± 3.7 | – | – | – | – | – | – | – | – | 10.7 ± 3 | –
[(C^N^pz^N)Au(1,3,7,9-tetramethylxanthin-8-ylidene)]BF4 [Compound 3] | 4.05 ± 0.43 | poorly taken up | 7.9 ± 0.13 | poorly taken up | > 50 | nontoxic | completely inhibited cell proliferation | only compounds 1 and 2 appeared to disrupt | good interactions | good interactions | good interactions | does not show any particular difference | 2–4 | 17.6 ± 1.9 | –

More lines, main results first:

IC50 ([1]; HL60, 72 h incubation, MTS) [µM] | cell uptake (in words) (MCF-7 cells) | IC50 ([2]; MCF-7, 72 h incubation, MTS) [µM] | cell uptake (in words) (A549 cells) | IC50 ([3]; A549, 72 h incubation, MTS) [µM] | Compound | cell viability [1] | inhibition of HL60 cell proliferation (in words) [1] | disruption of MDM2–p53 interaction in screening (in words) [5] | interaction in preliminary screening (in words) [6] | interaction in preliminary screening (in words) [7] | interaction in preliminary screening (in words) [8] | stabilization of telomeric i-motif, pH 6.0 versus pH 5.5 (in words) [8] | times less toxic toward healthy fibroblasts (MRC-5) than toward HL60 and MCF-7 [4] | IC50 ([4]; MRC-5, 72 h incubation, MTS) [µM] | further results
0.31 ± 0.15 | highest concentrations | 0.56 ± 0.02 | much higher uptake | 7.8 ± 1.3 | [(C^N^pz^N)Au(1,3-dimethylbenzimidazol-2-ylidene)]PF6 [Compound 2] | 22% | completely inhibited cell proliferation | appeared to disrupt the MDM2–p53 interaction | good interactions | good interactions | good interactions | stabilize the telomeric i-motif structure at pH 6.0 more efficiently than at pH 5.5 | 2–4 | 1.4 ± 0.4 | IC50 ([5]; 10 nM HDM2 and tagged peptide, pH 7.4): 31.1 ± 1.1 µM; times more potent than 3 ([2]; MCF-7, ratio of IC50 values): up to 14; times more toxic than (benzimidazolylidene)AuCl ([2]; MCF-7, comparator value ref 44): more than 10; intracellular gold concentration, times higher than that of 1 (A549 cells): ~4; intracellular gold concentration, times higher than that of 3 (A549 cells): ~11; times more toxic than cisplatin ([3]; A549, ratio of IC50 values): 4; toxicity relative to (benzimidazolylidene)AuCl ([3]; A549, comparator value ref 25b): more than twice as toxic; binding to MDM2 in solution (in words) (MDM2): clearly confirmed the binding; stability toward GSH [9]: high stability
0.9 ± 0.22 | – | 0.78 ± 0.11 | – | 29 ± 1.8 | (C^N^pz^N)Au(6-thioguanine) [Compound 4] | 60% | completely inhibited cell proliferation | – | did not show any interaction | did not show any interaction | did not show any interaction | – | – | 4.3 ± 0.7 | interaction in preliminary screening (in words) (double-stranded DNA): did not show any interaction
